Three compounds from ChEMBL document CHEMBL2169802, “A new strategy for detection and development of tractable telomerase inhibitors” (J Med Chem, 2012) can be followed below.

For orientation: IC50 means the concentration at which inhibition is half-maximal. The low end stands for greater potency in that assay, the high end for weaker potency in that assay.

Calls of active or inactive are those of the source. The rule behind the calls is not given here. A value given as a limit tells only on which side of the number the result lay.

T1 sequence (O14746 whole entry): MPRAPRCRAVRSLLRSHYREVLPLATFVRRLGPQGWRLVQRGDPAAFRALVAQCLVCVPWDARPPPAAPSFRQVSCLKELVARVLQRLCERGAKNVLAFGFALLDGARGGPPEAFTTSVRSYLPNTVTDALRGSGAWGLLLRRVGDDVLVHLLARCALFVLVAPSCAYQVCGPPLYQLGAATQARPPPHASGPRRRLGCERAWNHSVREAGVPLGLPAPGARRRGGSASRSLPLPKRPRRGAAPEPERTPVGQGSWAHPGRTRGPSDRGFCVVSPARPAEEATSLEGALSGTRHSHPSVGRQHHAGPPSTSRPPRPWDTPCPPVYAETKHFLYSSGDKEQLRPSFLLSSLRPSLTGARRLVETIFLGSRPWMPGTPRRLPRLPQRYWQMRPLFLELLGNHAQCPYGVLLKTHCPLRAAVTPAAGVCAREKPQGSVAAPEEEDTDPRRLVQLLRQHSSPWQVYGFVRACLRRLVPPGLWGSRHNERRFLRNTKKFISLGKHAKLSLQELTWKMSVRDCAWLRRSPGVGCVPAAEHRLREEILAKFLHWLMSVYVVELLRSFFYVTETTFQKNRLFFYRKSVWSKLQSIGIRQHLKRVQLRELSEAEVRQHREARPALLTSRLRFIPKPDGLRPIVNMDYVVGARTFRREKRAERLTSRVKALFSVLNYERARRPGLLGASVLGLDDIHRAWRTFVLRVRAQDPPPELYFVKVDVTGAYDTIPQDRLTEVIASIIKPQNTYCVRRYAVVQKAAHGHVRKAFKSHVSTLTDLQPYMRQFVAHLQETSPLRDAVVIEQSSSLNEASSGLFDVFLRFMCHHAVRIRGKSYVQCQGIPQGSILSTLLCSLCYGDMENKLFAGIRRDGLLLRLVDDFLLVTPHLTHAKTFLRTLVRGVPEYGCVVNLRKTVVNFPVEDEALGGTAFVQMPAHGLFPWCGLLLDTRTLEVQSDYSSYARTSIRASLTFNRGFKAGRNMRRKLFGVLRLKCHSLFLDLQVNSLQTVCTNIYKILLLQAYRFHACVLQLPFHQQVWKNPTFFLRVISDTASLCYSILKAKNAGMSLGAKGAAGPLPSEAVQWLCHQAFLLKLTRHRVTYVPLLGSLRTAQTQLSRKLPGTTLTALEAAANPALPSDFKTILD

The first test has as its target T1, Telomerase reverse transcriptase (Homo sapiens, UniProt O14746). The test can be described thus: Inhibition of telomerase in human HeLa cells using 5'-AAT CCG TCG AGC AGA GTT-3' as substrate incubated for 15 mins prior to extension reaction followed by compound washout by spin-telomeric repeat amplification protocol. It counts as cell-based. In a few lines:
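HeLa extract in CHAPS lysis buffer, preincubated with inhibitor (DMSO) on ice 15 min in TRAP buffer pH 8.0. Extension with 100 ng h-TS and 50 μM dNTPs at 25 °C for 10 min, then heat-killed. Products passed through a Bio-Gel P6 spin column pre-equilibrated in TRAP buffer to remove inhibitor, then amplified with h-ACX, dNTPs and Taq, 27 cycles. SYBR Gold-stained 10% PAGE and densitometry.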
`O=c1cc(-c2ccc(O)c(O)c2)oc2c(O)c(O)ccc12`: the midpoint of inhibition, the IC50, lay at 0.25 µM. That is a sub-micromolar value.

Regarding `C/C(=C\C(=O)Nc1ccccc1C(=O)O)c1ccc2ccccc2c1`, the IC50 amounted to 4.6 µM. This IC50 is about 18-fold higher than that of the compound before.

For the compound `C[n+]1ccc(-c2c3nc(c(-c4cc[n+](C)cc4)c4ccc([nH]4)c(-c4cc[n+](C)cc4)c4nc(c(-c5cc[n+](C)cc5)c5ccc2[nH]5)C=C4)C=C3)cc1`, the IC50 came out at 0.147 µM. This IC50 is about 31-fold lower than that of the compound before.

Another test deals with T1, Telomerase reverse transcriptase. Put plainly: Mixed type inhibition of telomerase in human HeLa cells using 5'-AAT CCG TCG AGC AGA GTT-3' as substrate assessed as ratio of IC50 at saturated substrate concentration to IC50 at Km by telomeric repeat amplification protocol. The format is cell-based. In a few lines:
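HeLa cell extract in CHAPS lysis buffer, preincubated 15 min on ice with inhibitor (in DMSO) in TRAP buffer. Extension ran 10 min at 25 °C, then 90 °C 5 min. […] Products were amplified by PCR and run on 10% PAGE with SYBR Gold densitometry. Ratio is IC50 at high substrate over IC50 at Km.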
For the compound `O=c1cc(-c2ccc(O)c(O)c2)oc2c(O)c(O)ccc12`, the Ratio IC50 was 4.3.

The test system of the next test is Tetrahymena. Put plainly: Mixed type inhibition of tetrahymena telomerase using dNTP as substrate assessed as ratio of IC50 at saturated substrate concentration to IC50 at Km by telomeric repeat amplification protocol. The gist of the method: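 Extension ran 15 min at 30 °C, then heat-killed. Triplicate at 360 nM t-TS + 40 μM dNTPs; 360 nM t-TS + 0.8 μM dNTPs; 20 nM t-TS + 40 μM dNTPs. A 26-cycle PCR followed, with PAGE/SYBR Gold densitometry. Ratio is IC50 at high substrate over IC50 at Km.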
With `O=c1cc(-c2ccc(O)c(O)c2)oc2c(O)c(O)ccc12`, the Ratio IC50 stood at 2.75.

A further test has as its target T1, Telomerase reverse transcriptase. Put plainly: Inhibition of telomerase in human HeLa cells using 5'-AAT CCG TCG AGC AGA GTT-3' as substrate incubated for 15 mins prior to extension reaction by telomeric repeat amplification protocol. It counts as cell-based. In a few lines:
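HeLa cell extract diluted in CHAPS lysis buffer, preincubated on ice 15 min with inhibitor (in DMSO) in TRAP buffer (20 mM Tris-HCl pH 8.0, 68 mM KCl, 1.5 mM MgCl2, 1 mM EGTA, BSA, 0.05% Tween 20). Extension started with 100 ng h-TS and 50 μM dNTPs, 25 °C 10 min, then 90 °C 5 min. Products amplified by PCR with h-ACX and Taq, 27 cycles. Read by 10% PAGE, SYBR Gold staining and densitometry. Three or more experiments.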
In the case of `O=c1cc(-c2ccc(O)c(O)c2)oc2c(O)c(O)ccc12`, half-maximal inhibition (IC50) was put at 0.23 µM. This lies in the sub-micromolar range.

`C/C(=C\C(=O)Nc1ccccc1C(=O)O)c1ccc2ccccc2c1` had an IC50 of 3.6 µM.

On to `C[n+]1ccc(-c2c3nc(c(-c4cc[n+](C)cc4)c4ccc([nH]4)c(-c4cc[n+](C)cc4)c4nc(c(-c5cc[n+](C)cc5)c5ccc2[nH]5)C=C4)C=C3)cc1`, for which the IC50 is 0.06 µM.

The subject of the next test is Nucleic Acid. Put plainly: Binding affinity to […] TSG4 5'-(GGGATT)3GGGTT-3' DNA assessed as G-quadruplex stabilization at 2 uM by thermal melt analysis. The format is nucleic-acid assay. The gist of the method:
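TSG4 oligo 5′-(GGGATT)3GGGTT-3′ at 2 μM in 20 mM Tris-HCl pH 8.0, 68 mM KCl, 1.5 mM MgCl2, with 2 μM inhibitor from 1:1 DMSO:H2O. UV melt from 30 to 82 °C at 0.5 °C/min, reading A295 every 30 s. The ramp was then run back down to check reversibility.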
Turning to `O=c1cc(-c2ccc(O)c(O)c2)oc2c(O)c(O)ccc12`, the result was inactive.

Consider `C/C(=C\C(=O)Nc1ccccc1C(=O)O)c1ccc2ccccc2c1`, for which the outcome was inactive.

A further test has as its target T1, Telomerase reverse transcriptase. Put plainly: Inhibition of telomerase in human HeLa cells using 5'-AAT CCG TCG AGC AGA GTT-3' as substrate at 1 uM incubated for 15 mins prior to extension reaction by telomeric repeat amplification protocol. The format is cell-based.
Turning to `O=c1cc(-c2ccc(O)c(O)c2)oc2c(O)c(O)ccc12`, the Imax amounted to 100%.

Compound `C/C(=C\C(=O)Nc1ccccc1C(=O)O)c1ccc2ccccc2c1` had an Imax of 100%.

A further test concerns Tetrahymena. The test can be described thus: Inhibition of tetrahymena telomerase using 3'-ACT TCG TAG AGC AGA TTG-5' as substrate at 1 uM incubated for 10 mins prior to extension reaction by telomeric repeat amplification protocol.
`O=c1cc(-c2ccc(O)c(O)c2)oc2c(O)c(O)ccc12` had an Imax of 100%.

The target of the next test is T1, Telomerase reverse transcriptase. The test can be described thus: Inhibition of telomerase in human HeLa cells after 2 hrs by [alpha-32P]dGTP incorporation assay. It counts as cell-based.
With `C/C(=C\C(=O)Nc1ccccc1C(=O)O)c1ccc2ccccc2c1`, half-maximal inhibition (IC50) required 0.093 µM.

Molecular target in another test: not listed separately
The test can be described thus: Inhibition of tetrahymena telomerase using 3'-ACT TCG TAG AGC AGA TTG-5' as substrate incubated for 10 mins prior to extension reaction by telomeric repeat amplification protocol. In a few lines: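 Tetrahymena extract in TTRB (50 mM Tris-HCl pH 8.0, spermidine, 2 mM DTT, 2 mM MgCl2, 1 mM EGTA) with inhibitor from 1:1 DMSO:H2O, held on ice 10 min. Reaction started with t-TS (40 nM final) and 50 μM dNTPs; 30 °C for 15 min, then heat kill. 10 μL diluted into PCR mix with t-ACX for 26 cycles. Read by SYBR Gold PAGE densitometry, in replicates.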
For the compound `O=c1cc(-c2ccc(O)c(O)c2)oc2c(O)c(O)ccc12`, the IC50 came out at 0.62 µM.

As for `C/C(=C\C(=O)Nc1ccccc1C(=O)O)c1ccc2ccccc2c1`, the IC50 was greater than 200 µM.

The compound `C[n+]1ccc(-c2c3nc(c(-c4cc[n+](C)cc4)c4ccc([nH]4)c(-c4cc[n+](C)cc4)c4nc(c(-c5cc[n+](C)cc5)c5ccc2[nH]5)C=C4)C=C3)cc1` registered an IC50 of 0.14 µM.

Molecular target in a further test: not listed separately
Put plainly: Inhibition of Thermus aquaticus DNA polymerase using 5'-AAT CCG TCG AGC AGA GTT-3' as substrate after 15 mins by telomeric repeat amplification protocol. In a few lines: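 h-TRAP run with HeLa extract in TRAP buffer (pH 8.0) with 50 μM dNTPs and 100 ng h-TS. Extension at 25 °C for 10 min, then 90 °C for 5 min, and inhibitor added only after this step. Amplified with h-ACX primer and Taq for 27 cycles (95/50/72 °C). Products run on 10% PAGE, stained with SYBR Gold and quantified by densitometry.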
For the compound `O=c1cc(-c2ccc(O)c(O)c2)oc2c(O)c(O)ccc12`, the IC50 stood at 28.1 µM.

As to `C/C(=C\C(=O)Nc1ccccc1C(=O)O)c1ccc2ccccc2c1`, the IC50 was greater than 60 µM.

In turn, `C[n+]1ccc(-c2c3nc(c(-c4cc[n+](C)cc4)c4ccc([nH]4)c(-c4cc[n+](C)cc4)c4nc(c(-c5cc[n+](C)cc5)c5ccc2[nH]5)C=C4)C=C3)cc1` showed an IC50 of 0.15 µM.
